# Screening results deposited in PubChem BioAssay by several laboratories.
# Apaf-1 inh: inhibitors of human Apaf-1 apoptosome; 330,000 tested, 0.71% active; reconstituted apoptosome caspase-3 activity, DEVD-Rh110 fluorescence; inhibition, % at 20 µM; O14727; active means inhibition of at least 40% at 20 µM;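 further: plate controls were DMSO wells for no effect and DEVD-CHO caspase inhibitor wells for full effect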
#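 System – cell-free apoptosome with Apaf-1, procaspase-3 and caspase-9 · Buffer or medium – pH 7.5 Hepes buffer with CHAPS, BSA, DTT · Also added – cytochrome c with DEVD-Rh110 · Times – 30 min compound preincubation, 50 min activation, room temperature · Technique – Rh110 fluorescence intensity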
# UBC13 polyUb: human UBC13 polyubiquitination inhibition. P61088. UBC13 polyubiquitin chain formation, TR-FRET. inhibition, % at 20 µM. 330,000 tested, 0.47% active. AID 485273; in the data active means inhibition above about 45%, passing the limit was not always enough; inconclusive means no clear call, values can overlap the other calls
# Target sequence (P61088 whole entry, looked up): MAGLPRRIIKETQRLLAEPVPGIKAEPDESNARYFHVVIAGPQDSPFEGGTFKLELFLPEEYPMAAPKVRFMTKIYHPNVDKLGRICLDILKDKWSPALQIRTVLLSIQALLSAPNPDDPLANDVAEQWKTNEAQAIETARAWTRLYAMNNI
# Granule exo inh: lytic granule exocytosis inhibition | TALL-104 LAMP-1 surface exposure, flow cytometry; cells stimulated with thapsigargin and PMA | inhibition, % at 10 µM | 360,000 tested, 0.66% active;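 active means inhibition above about 55%, limit read from the data; inconclusive means no clear call, values can overlap the other calls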
# MPTP block: inhibitors of mitochondrial permeability transition pore. inhibition, % at 10 µM. isolated mouse mitochondria, Ca2+ swelling absorbance, 30 min. 360,000 tested, 1.4% active;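 active means inhibition of 50% or more, scaled per plate between neutral and stimulator controls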;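 further: 0% = DMSO wells given calcium and 100% = 1 mM EGTA wells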
# beta cell repl: MIN6 beta-cell proliferation induction; proliferation, % at 10 µM; 330,000 tested, 0.29% active; MIN6 cells proliferation, ATPlite luminescence, 48 h; cells starved in 0.2% serum; 100% = growth in 10% serum;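 active means compounds whose signal lies at least 3.5 SD above the mean of all wells on their plate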;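 further: 0% = DMSO-treated cells in low-serum medium and 100% = 10% serum control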
# iPSC survival up: hiPSC single-cell survival enhancement; ATPlite luminescence; 100% = ROCK inhibitor wells, 0% = DMSO; 360,000 tested, 0.044% active; survival enhancement, % at 20 µM; in the data active means survival enhancement above about 18%;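 further: cells exposed to compounds for 16 hours before the ATP read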
# Apaf-1 inh conf: Apaf-1 inhibition, single-dose confirmed. shares compounds with Apaf-1 inh. 1,800 tested, 25% active. inhibition, % at 20 µM. reconstituted apoptosome, caspase-3 DEVD-Rh110 fluorescence;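 active means mean inhibition of at least 40% at 20 µM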;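 further: plate controls were DMSO wells for no effect and DEVD-CHO caspase inhibitor control wells for full effect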
# Rh110 interf inh: counter-screen for Apaf-1 inhibitors: fluorescence interference. Rh110 fluorescence interference, quenched caspase reaction. shares compounds with Apaf-1 inh. activation (fluorescence interference), % at 20 µM. AID 504615. 1,800 tested, under 10 active;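 active means signal rise of 40% or more at 20 µM, treated as a fluorescence artifact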
# Apaf1 inh interf: Apaf-1 inhibitor counter-screen fluorescence artifact; shares compounds with Apaf-1 inh; fluorescence interference counterscreen, Apaf-1 assay format; IC50, µM; 460 tested, under 10 active; AID 588538; call rule not given here
# Rh123 counter: mitochondrial membrane potential, counter-screen; 5,000 tested, 78% active; isolated mitochondria, Rhodamine 123 fluorescence; inhibition, % at 10 µM; shares compounds with MPTP block; AID 624504; in the data active means inhibition above about 22%;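 further: 0% = DMSO vehicle and 100% = positive control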
# MPTP swell DR: MPTP inhibition, dose response swelling confirmation. shares compounds with MPTP block. AID 651561. 780 tested, 58% active. IC50, µM. isolated mitochondria swelling, absorbance; in the data active means IC50 below about 20 µM
# MPTP cs DR: active in counter-screen for permeability transition pore inhibitors; shares compounds with MPTP block; isolated mitochondria counterscreen, fluorescence read-out; AID 651564; 780 tested, 49% active; IC50, µM; in the data active means IC50 below about 80 µM
# * marks the source's active call; other numbers are inactive results; i = inactive; ? = inconclusive; . = no result shown. Rows were chosen to be rich in hits. Some 3% of all compounds tested hit in one or more screens of this group.
SMILES,Apaf-1 inh,UBC13 polyUb,Granule exo inh,MPTP block,beta cell repl,iPSC survival up,Apaf-1 inh conf,Rh110 interf inh,others
COc1ccc(CCNC(=O)C(C)n2nc(C)c3c(C)n(-c4ccc(C)cc4)nc3c2=O)c(OC)c1 (configuration not stated),-6,0,7,2,-3,0,.,.,
CCN(CC(=O)Nc1ccc2c(c1)OCCO2)C(=O)/C=C/c1cccc(OC)c1OC,11,-4,3,-1,5,0,.,.,
CCOC(=O)C1=C(COC(=O)CCc2ccc(CC)cc2)NC(=O)NC1C (configuration not stated),0,4,6,2,4,2,.,.,
CCN1/C(=C/c2ccc3ccccc3[n+]2CC)C=Cc2ccccc21,41*,-432,40,160*,-6,-4,18,20,Rh123 counter=68*
COc1ccc(-c2sc3cc(OC)ccc3c2-c2ccc(OCCN3CCCCC3)cc2)cc1,.,.,31,4,.,-1,.,.,
CC1CCN(CCc2nc3cc(NC(=O)COc4ccccc4)ccc3n2C)CC1,52*,-4,15,-2,-3,0,19,-1,
Cc1[nH]n(-c2ccccc2)c(=O)c1C(C[N+](=O)[O-])c1ccc(Br)cc1 (configuration not stated),87*,-42,18,73*,-4,-2,96*,16,Apaf1 inh interf=>100;Rh123 counter=37*
O=C(COC(=O)c1ccc2[nH]c3c(c2c1)CCCC3)Nc1ccc(Cl)cc1Cl,-1,8,1,38,0,-1,.,.,
CCc1ccc(NC(=O)C2CCN(S(=O)(=O)c3ccc4c(c3)NC(=O)C(C)S4)CC2)cc1 (configuration not stated),15,1,11,98*,-8,0,.,.,Rh123 counter=97*
CCCCCCCCCn1c2c(c(=N)c3c1CCC3)CCCC2,51*,41,47,104*,-5,0,20,9,Rh123 counter=101*
CC(=O)N1c2ccc(S(=O)(=O)NCCC(=O)Nc3ccc(F)cc3C)cc2CC1C (configuration not stated),-6,-4,0,1,3,-1,.,.,
O=C(NC(=S)Nc1ccc(CN2CCCCC2)cc1)c1cccc(OCc2ccccc2)c1,43*,20,5,84*,-7,0,17,17,Rh123 counter=-3;MPTP swell DR=i;MPTP cs DR=>80
Cc1cccc(C(=O)N2CCc3cc(-c4nc(NC(=O)CN5CCCC5)sc4C)ccc32)c1,20,12,-1,1,0,0,.,.,
Cc1c2ccccc2nc2c(F)c(NCCO)c(F)c(F)c12,54*,-38,-2,1,-4,-3,22,0,
Cc1ccccc1Cn1nnc(-c2ccc3c(c2)OCO3)n1,10,-4,0,2,-4,-4,.,.,
O=C(c1ccc2nc(-c3ccco3)c(-c3ccco3)nc2c1)N1CCN(c2ccccc2)CC1,40*,-23,4,0,-4,0,30,14,
CCOC(=O)CNCCC(=O)c1ccc(Br)cc1,58*,2,14,55*,-4,1,9,1,Rh123 counter=-4;MPTP swell DR=i;MPTP cs DR=>80
C=CCn1c(NC(=O)c2ccccc2Cl)c(C#N)c2nc3ccccc3nc21,96*,-29,29,74*,-6,-1,60*,5,Apaf1 inh interf=>100;Rh123 counter=79*
COc1cccc(C(C(=O)NC(C)(C)C)N(C(=O)CCC(=O)Nc2cc(C)on2)C(C)C)c1OC (configuration not stated),7,-5,0,2,3,-2,.,.,
O=C1Cc2ccccc2C(=O)N1CCc1ccccc1,79*,-25,6,-1,-7,-1,95*,5,Apaf1 inh interf=>100
[O-][n+]1c2ccccc2c2n1CCCN=C2c1ccc(Cl)cc1,12,-3,8,1,-5,-1,.,.,
Fc1ccc(-n2cc(-c3ccccc3)c3c(=S)nc[nH]c32)cc1,16,43,12,0,-8,1,.,.,
Cc1cccc(CNC(=O)Cn2ccc3cc(S(=O)(=O)N4CCCC4)ccc32)c1,1,8,-3,0,-2,0,.,.,
COc1ccccc1/C=C1/C(=O)N(c2ccccc2)N=C1C,93*,-46,-35,2,-3,0,21,7,
CC1=NN(c2ccc(Cl)cc2)C(=O)C1C(c1ccccc1O)c1c(C)[nH]n(-c2ccc(Cl)cc2)c1=O (configuration not stated),97*,-14,-3,88*,-4,1,42*,4,Apaf1 inh interf=>100;Rh123 counter=24*
SMILES,Apaf-1 inh,UBC13 polyUb,Granule exo inh,MPTP block,beta cell repl,iPSC survival up,Apaf-1 inh conf,Rh110 interf inh,others
COc1ccc(/C=N/Nc2cc(N3CCCC3)nc(N3CCCC3)n2)cc1,93*,-12,72*,77*,-6,-4,96*,5,Apaf1 inh interf=>100;Rh123 counter=82*
CCOc1nc2cnccc2n(CC(=O)Nc2c(F)c(F)cc(F)c2F)c1=O,-16,-12,-2,-2,-1,-1,.,.,
O=C(Nc1ccc(F)cc1)C(CCc1ccccc1)N1CCN(C(=O)c2ccco2)CC1 (configuration not stated),.,.,-12,2,.,.,.,.,
C/C(=N\NC(=O)c1nn(C)c(C)c1Br)c1ccc(NC(=O)C2CCCC2)cc1,0,-5,2,-1,-1,0,.,.,
COc1ccc(Cl)cc1N(CC(=O)Nc1ccccc1C(=O)N1CCOCC1)S(C)(=O)=O,-7,8,1,2,1,0,.,.,
Clc1ccccc1OCc1nn2c(-c3ccncc3)nnc2s1,41*,-1,1,0,-1,0,50*,7,Apaf1 inh interf=>100
Cc1ccccc1-n1c(SCC(=O)N2CCN(c3ccccn3)CC2)nnc1N1CCOCC1,0,1,-1,0,-3,0,.,.,
COc1ccccc1CNC(=O)Nc1nc(C(N)CCc2ccccc2)cs1 (configuration not stated),.,.,10,11,.,-4,.,.,
Cc1cc(SCC(=O)N/N=C/c2ccc(O)c(O)c2O)c(C)cc1Br,49*,-24,8,92*,-5,0,31,8,Rh123 counter=57*
CCCCn1c(N)c(N(CCC(C)C)C(=O)CSc2nc3ccccc3n2C)c(=O)[nH]c1=O,.,.,-1,0,.,0,.,.,
ClC(Cl)(Cl)C1=NCc2nnn(Cc3ccccc3)c2N1,.,.,3,1,.,0,.,.,
CCCCc1c(C)c(C#N)c2[nH]c3ccccc3n2c1=O,45*,-9,-2,83*,-6,1,50*,7,Apaf1 inh interf=>100;Rh123 counter=96*
